GC-B act: GC-B (human) receptor activation; P20594; HEK293-GC-B cells, CNP EC30, cGMP TR-FRET; 0% at EC30 CNP, 100% saturating CNP; activation, % at 10 µM; hit rate 0.11% among 370,000; AID 1920062;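 active = activation at 10 µM reaching about 35% in either raw or pattern-adjusted values, limit read from the data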
TbMetRS inhib: blocks T. brucei methionyl-tRNA synthetase activity | purified T. brucei MetRS, ATP depletion, Kinase-Glo luminescence | inhibition, % at 11.9 µM | hit rate 0.4% among 360,000 | AID 624268;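 active = inhibition above a per-plate cutoff of the control wells' mean inhibition plus 3 SD, cut at about 5.5% in these data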;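 also: 0% = DMSO wells median and 100% = median of wells with control inhibitor compound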
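Measured by: Kinase-Glo luciferase luminescence reporting remaining unconsumed ATP. Material: purified T. brucei MetRS enzyme. Doses: 11.9 µM compound single dose, 0.9% DMSO. Medium: HEPES buffer containing pyrophosphatase, BSA, spermine, DTT. Times: 15 min preincubation, 2 h reaction, all 25 °C. Reagent: methionine, ATP and bulk E. coli tRNA.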
SKN-1 block: blocks SKN-1 activity in C. elegans. hit rate 0.49% among 360,000. C. elegans VP596 Pgst-4::GFP/RFP ratio, acrylamide-induced, 24 h. inhibition, % at 21.8 µM;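 active = interference check ratio from 0.5 to 1.5 plus GFP to RFP signal ratio inhibition reaching or exceeding a fixed threshold, cut at about 30% in these data, passing the limit was not always enough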
MT1-MMP act inh: blocks activation of human MT1-MMP. AID 651647. GFP/RFP ratio change, % at 20 µM. hit rate 0.061% among 360,000. HT1080 RFP-PRO-GFP cells, GFP/RFP ratio fluorescence, overnight; percent of plate control window, DMSO zero;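 active = GFP/RFP ratio change of at least 30% with cell ATP level not reduced by more than half and red fluorescence within 50% of control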
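Material: RFP-PRO-GFP reporter HT1080 cells. Dosing: single-point 20 µM compound, 1% DMSO. Controls: DMSO and RFP-L50D-GFP cell wells. Timing: cells overnight before dosing, compound overnight, 37 °C, 5% CO2. Measure: GFP/RFP fluorescence ratio.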
Bfl-1 A1 inh: inhibitors of the anti-apoptotic protein A1, read as caspase activation. MEF A1-2A-BIM cells, Caspase-Glo 3/7 luminescence, 3 h; percent of clofoctol response, vehicle zero. caspase activation, % (no concentration beside the values). hit rate 0.066% among 330,000. AID 2462;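 active = over half of replicate activation scores above 10%, or exactly half above 10 with the replicate mean above 10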
NPR1 activator: GC-A (human) enzyme activation; activation, % at 10 µM; HEK293 GC-A cells, cGMP TR-FRET, EC30 ANP; 0% at EC30 ANP, 100% saturating ANP; hit rate 0.14% among 370,000; in the data active = activation above about 40%
Target sequence (P16066 whole entry, looked up): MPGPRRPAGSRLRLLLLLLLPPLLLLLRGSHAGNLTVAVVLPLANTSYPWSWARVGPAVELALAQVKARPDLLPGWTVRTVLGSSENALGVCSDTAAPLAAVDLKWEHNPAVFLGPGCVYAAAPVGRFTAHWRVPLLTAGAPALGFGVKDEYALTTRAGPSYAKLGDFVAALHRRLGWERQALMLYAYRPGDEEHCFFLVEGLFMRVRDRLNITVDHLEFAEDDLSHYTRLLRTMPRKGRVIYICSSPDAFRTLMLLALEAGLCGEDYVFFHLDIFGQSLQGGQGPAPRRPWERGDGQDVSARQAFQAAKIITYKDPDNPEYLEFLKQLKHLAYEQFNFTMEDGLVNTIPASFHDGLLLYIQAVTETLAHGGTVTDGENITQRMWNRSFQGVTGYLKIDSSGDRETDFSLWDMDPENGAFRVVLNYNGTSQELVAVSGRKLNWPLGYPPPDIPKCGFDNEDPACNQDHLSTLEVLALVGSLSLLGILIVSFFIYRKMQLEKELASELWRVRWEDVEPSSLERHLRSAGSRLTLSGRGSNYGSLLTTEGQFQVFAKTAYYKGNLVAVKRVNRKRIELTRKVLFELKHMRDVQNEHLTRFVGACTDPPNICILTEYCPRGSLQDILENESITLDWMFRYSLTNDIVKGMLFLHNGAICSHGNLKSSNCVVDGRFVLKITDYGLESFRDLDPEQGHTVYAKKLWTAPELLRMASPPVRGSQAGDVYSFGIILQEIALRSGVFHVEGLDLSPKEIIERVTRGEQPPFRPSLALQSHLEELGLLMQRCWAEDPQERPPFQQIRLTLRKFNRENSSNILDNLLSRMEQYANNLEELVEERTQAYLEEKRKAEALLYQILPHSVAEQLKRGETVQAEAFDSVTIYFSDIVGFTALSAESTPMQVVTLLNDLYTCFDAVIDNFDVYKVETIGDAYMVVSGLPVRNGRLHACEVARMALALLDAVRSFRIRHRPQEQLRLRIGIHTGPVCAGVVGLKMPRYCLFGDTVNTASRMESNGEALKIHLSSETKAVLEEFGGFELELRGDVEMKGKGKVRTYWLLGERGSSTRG
Tb MetRS conf: confirmation of Trypanosoma brucei MetRS inhibitors | shares compounds with TbMetRS inhib | T. brucei MetRS enzyme, luminescence (ATP depletion) | inhibition, % at 11.9 µM | hit rate 93% among 1,400 | AID 624412; in the data active = inhibition above about 7%
Jurkat cytotox: Jurkat T cell cytotoxicity for MetRS hits | shares compounds with TbMetRS inhib | AID 624413 | inhibition, % at 8.3 µM | Jurkat cells viability, ATP luminescence | hit rate 12% among 1,400; in the data active = inhibition above about 15%;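 also: 0% = vehicle and 100% = reference inhibitor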
Tb MetRS inh FP: orthogonal test for Trypanosoma brucei MetRS inhibitors. hit rate 44% among 1,400. shares compounds with TbMetRS inhib. purified T. brucei MetRS, fluorescence polarization. inhibition, % at 11.9 µM; in the data active = inhibition above about 17%;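 also: 0% = vehicle wells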
The depositor's hits bear a star; / = no result shown. A selection: hits, their analogues and other compounds. The true share with any hit is near 1.1%.

SMILES	GC-B act	TbMetRS inhib	SKN-1 block	MT1-MMP act inh	Bfl-1 A1 inh	NPR1 activator	Tb MetRS conf	Jurkat cytotox	Tb MetRS inh FP
CC(C)C[C@H]1COc2cc(Br)ccc2S(=O)(=O)N1Cc1cn(CCC2OCCCO2)nn1	6.1	/	/	/	/	-1.8	/	/	/
O=C(CSCc1ccc([N+](=O)[O-])cc1)N/N=C/c1cccnc1	-2.9	9.2*	-2.5	0.2	0.8	-3.2	34.0*	-3.5	9.9
COc1ccc(OC)c(-n2c(SCC(N)=O)nnc2-c2c[nH]c3ccccc23)c1	-1.0	9.7*	-3.3	-2.9	-0.6	-4.2	20.3*	6.2	9.9
C=CCNC(=O)N1CCN(Cc2nc3ccccc3c(=O)[nH]2)CC1	-2.4	/	/	/	/	-2.7	/	/	/
Cc1ccc(-c2cn(-c3ccccc3)c(SCC(N)=O)n2)cc1C	-4.6	0.2	15.7	-10.3	0.0	-2.4	/	/	/
CCCC1CCC2(CCCN2CCOC(=O)Nc2ccc(F)cc2)CC1 (stereo not drawn)	-5.4	/	/	/	/	-3.2	/	/	/
C=C(C)Cn1c(SCC(=O)N/N=C(\C)c2ccc([N+](=O)[O-])cc2)nnc1-c1ccc(Br)cc1	-9.9	/	/	/	/	-11.2	/	/	/
O=C(NC1CC1)C1=C[C@H](c2csc3ccccc23)C[C@H](OCc2ccc(CO)cc2)O1	4.0	0.4	-0.9	4.5	0.7	-5.0	/	/	/
O=C(Nc1c(-c2ccc(C(F)(F)F)cc2)nc2ncccn12)C1CC1	3.1	/	/	/	/	1.1	/	/	/
COc1ccc2[nH]c(=O)c(CN(C(C)=O)C3CCCCC3)cc2c1	0.6	9.6*	-6.5	5.0	0.2	-3.0	15.1*	2.8	10.9
O=C(CCCC1=NS(=O)(=O)c2ccccc2N1)N1CCN(c2ccccc2Cl)CC1	-7.5	/	/	/	/	-5.0	/	/	/
OC(c1ccc(F)cc1)c1ncc(-c2ccccc2F)[nH]1 (stereo not drawn)	-4.9	-0.2	-1.6	0.3	/	5.1	/	/	/
Cc1cc(NC(=O)COC(=O)CCCOc2ccc(Cl)cc2C)no1	-2.0	6.5*	11.1	-1.4	-0.2	9.7	11.5*	-0.7	8.2
Clc1ccc(CN2CCC(c3nc4ccc(Cl)cc4[nH]3)CC2)cc1	-3.4	8.4*	5.6	-9.6	0.9	-9.1	16.6*	21.1*	0.1
O=C(O)c1cccc(Cn2c(Cl)c(/C=N/NC(=O)c3cc4ccccc4cc3O)sc2=O)c1	-5.6	5.7*	7.4	2.7	0.0	-1.9	17.8*	-0.5	33.9*
Cc1[nH]n(-c2ccccc2)c(=O)c1C(c1ccc(O)c([N+](=O)[O-])c1)c1c(C)[nH]n(-c2ccccc2)c1=O	1.9	12.9*	-2.8	15.9	-0.8	15.8	0.6	1.4	2.0
N#Cc1c(N)n(C2OC(CO)C(O)C2O)c2ncnc(N)c12 (stereo not drawn)	-5.4	7.8*	-2.9	-2.3	/	-8.4	29.9*	97.5*	10.0
Nc1ncnc2nc(SCc3ccc(Cl)cc3Cl)[nH]c12	-7.1	12.5*	13.1	-4.7	0.3	-3.5	32.4*	15.5*	12.4
Cc1cccc(NS(=O)(=O)c2c(C)[nH]c(C)c2C(=O)N2CCCC2)c1	0.6	25.5*	-6.6	1.6	0.7	8.5	54.6*	-7.6	19.9*
O=C(NCc1nc2ccccc2[nH]1)C1=C[C@@H](c2csc3ccccc23)C[C@@H](OCc2ccc(CO)cc2)O1	-0.9	41.4*	23.1	0.6	-0.2	-4.4	82.3*	-0.6	49.9*
O=C(Nc1ccc(F)cc1)Nc1ccc(N2CCCC2)c(S(=O)(=O)Nc2ccccc2Cl)c1	11.5	11.3*	7.4	-28.1	-1.9	-5.5	26.6*	66.6*	44.4*
COc1ccc(NC(=O)COc2cccc(-n3cnnn3)c2)cc1	-0.2	10.0*	-6.4	-3.5	0.5	0.6	19.9*	-0.7	13.1
O=C(COc1ccc([N+](=O)[O-])cc1)NCCc1nc2ccccc2[nH]1	-0.2	6.9*	2.3	0.9	0.2	-0.1	12.3*	4.8	10.8
COc1cc(Cl)c(CC(=O)c2c[nH]c3ccccc23)cc1OC	1.4	2.1	17.1	-5.8	-0.4	-1.4	/	/	/
Cc1ccc2nc(/C(C#N)=C/c3ccc(-c4ccccc4C(=O)O)o3)[nH]c2c1	-1.3	6.0*	19.7	-130.4	0.9	3.8	21.7*	4.2	4.0
SMILES	GC-B act	TbMetRS inhib	SKN-1 block	MT1-MMP act inh	Bfl-1 A1 inh	NPR1 activator	Tb MetRS conf	Jurkat cytotox	Tb MetRS inh FP
O=C(Nc1ccc(OC(F)(F)F)cc1)Nc1c(-c2ccccc2)nc2ncccn12	3.4	/	/	/	/	1.9	/	/	/
O=C(N/N=C/c1ccncc1)/C(=C/c1ccccc1)NC(=O)c1ccccc1	-4.5	-0.2	-12.8	4.9	0.1	-6.9	/	/	/
COc1ccc(CC(=O)OCC(=O)Nc2ccc(Br)cc2)cc1	-1.2	11.0*	6.9	1.7	0.5	1.2	30.9*	-9.1	25.0*
COc1ccc(/C=N/NC(=O)c2cc(O)c(O)c(O)c2)cc1Cn1cc([N+](=O)[O-])cn1	1.3	5.6*	-5.7	6.3	/	1.6	13.1*	1.8	8.6
O=C(N/C(=C\c1cccnc1)c1nc2ccccc2[nH]1)c1cccc(Br)c1	3.8	66.3*	-10.3	7.7	0.3	-4.5	80.3*	-3.1	57.3*
COCCOC(=O)N(C)C[C@@H]1OCCCC[C@H](C)Oc2ccc(NC(=O)Nc3ccccc3)cc2C(=O)N([C@@H](C)CO)C[C@H]1C	1.8	/	/	/	/	-1.8	/	/	/
COc1ccc(N2CCCN(CC(=O)Nc3ccc(Cl)c(Cl)c3)CC2)cc1	-7.0	/	/	/	/	-3.4	/	/	/
COc1cccc(C(c2c(C)[nH]n(-c3ccccc3)c2=O)c2c(C)[nH]n(-c3ccccc3)c2=O)c1O	-2.0	8.1*	2.4	8.7	0.0	4.5	1.8	-2.3	2.2
COc1ccc(Cc2n[nH]c(=S)n2NC(=O)Nc2ccc(Cl)c(Cl)c2)cc1	-4.7	36.9*	0.2	-0.9	0.1	-2.3	50.4*	8.0	31.5*
O=c1[nH]nc(Cc2ccc(Cl)cc2Cl)c2ccccc12	12.1	8.2*	-1.6	-4.2	-0.1	2.1	39.1*	5.3	20.5*
COC(=O)[C@]12C[C@H](CC(=O)N3CCSCC3)C(=O)N(Cc3ccco3)C1=C[C@H](C(C)(C)C)O[C@@H]2C	-12.1	/	/	/	/	-16.2	/	/	/
N=c1sccn1CC(=O)NCc1ccc(Cl)cc1Cl	2.0	28.8*	13.4	0.1	-0.4	0.7	51.4*	0.1	16.5

Screening data from PubChem.
